The subject of data set [1] is HCC70. In words: Cytotoxicity against human HCC70 cells assessed as growth inhibition after 96 hrs by crystal violet staining assay. The format is functional. Particulars: HCC70, 96 h, read-out: ED50 (the source's name). The gist of the method: (§1)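 Cells plated at 5000/well in MEM Earle's or RPMI-1640 with 10% FBS. After 24 h, medium changed to Ham's F-12 with insulin (10 µg/mL), transferrin (25 µg/mL), 1% L-glutamine, 10 ng/mL EGF and xylosides at 5–500 µM, for 96 h. Cells fixed in 0.25% glutaraldehyde and stained with 0.1% crystal violet. Lysed in 1% Triton X-100; A595 read. ED50 reported.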

A short description of data set [2]: Cytotoxicity against human CCD-1095SK cells assessed as growth inhibition after 96 hrs by crystal violet staining assay. The format is cell-based. Particulars: read-out: ED50. The gist of the method: as §1
Data set [3] concerns HCC70. In words: Induction of heparan sulphate synthesis in human HCC70 cells assessed as proportion of heparan sulphate of total GAGs. The format is functional. On the set-up: concentration or dose not given beside the values. The gist of the method:
(§2)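 Xyloside-primed [35S]sulfate material was pooled from Superose 6 fractions, 35–51 for HCC70 and 34–51 for CCD-1095Sk. HS was cleaved by deaminative HNO2 at pH 1.5, then the digest was re-separated by gel permeation. Radioactivity was measured by β-counting.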

A short description of data set [4]: Induction of heparan sulphate synthesis in human CCD-1095SK cells assessed as proportion of heparan sulphate of total GAGs. Format: functional. On the set-up: concentration or dose not given beside the values. The gist of the method:
as §2

Data set [5] concerns HCC70. In words: Induction of glycosaminoglycan synthesis in human HCC70 cells assessed as [35S]sulfate incorporation at 100 uM after 24 hrs by bata counting analysis relative to untreated control.
Data set [6] in a line: Induction of glycosaminoglycan synthesis in human CCD-1095SK cells assessed as [35S]sulfate incorporation at 100 uM after 24 hrs by bata counting analysis relative to untreated control.

In the case of `O[C@@H]1[C@@H](O)[C@H](Oc2ccc3ccccc3c2)OC[C@H]1O`, in data set [1], the EC50 came to 243 µM. Moreover, the GI50 at 96 h in data set [2] was 152 µM. Further, the Activity came to 9% in data set [3] and 3% in data set [4]. Besides, the “fold change (FC)” value came to 16 in data set [5] and 24 in data set [6].

Turning to `Oc1ccc2cc(O[C@@H]3OC[C@@H](O)[C@H](O)[C@H]3O)ccc2c1`, in data set [1], the EC50 is 7 µM. Moreover, in data set [2], the GI50 at 96 h was determined as 258 µM. Also, the Activity in data set [3] was 28%; in data set [4], 6%. The “fold change (FC)” value was determined as 37 in data set [5] and 74 in data set [6].

With `O[C@@H]1[C@@H](O)[C@H](OCc2ccc3ccccc3c2)OC[C@H]1O`, in data set [1], the EC50 is 267 µM. Besides, in data set [2], the GI50 at 96 h is 298 µM. In addition, the Activity is on record as 14% in data set [3] and 7% in data set [4]. The “fold change (FC)” value is 31 in data set [5] and 55 in data set [6].

In the case of `O[C@@H]1[C@@H](O)[C@H](OCCOc2ccc3ccccc3c2)OC[C@H]1O`, in data set [1], the EC50 is 221 µM. For the same molecule, the GI50 at 96 h in data set [2] turned out to be 140 µM. Also, the Activity in data set [3] was found to be 9%; in data set [4], 3%. The results for the “fold change (FC)” value in data set [5] and in data set [6] were 26 and 79, respectively.

As to `O[C@@H]1[C@@H](O)[C@H](OCCOCCOc2ccc3ccccc3c2)OC[C@H]1O`, the EC50 in data set [1] stood at 129 µM. For the same molecule, the GI50 at 96 h in data set [2] was 150 µM. Also, the Activity in data set [3] is on record as 5%; in data set [4] it was 2%. In addition, the “fold change (FC)” value in data set [5] is given as 29; in data set [6] it was 80.

For the molecule `O[C@@H]1[C@@H](O)[C@H](OCCOCCOCCOc2ccc3ccccc3c2)OC[C@H]1O`, the EC50 in data set [1] is 87 µM. For the same molecule, in data set [2], the GI50 at 96 h stood at 70 µM. The Activity was found to be 15% in data set [3] and 20% in data set [4]. Besides, the “fold change (FC)” value in data set [5] is 21; in data set [6], 74.

Regarding `Oc1ccc2cc(CO[C@@H]3OC[C@@H](O)[C@H](O)[C@H]3O)ccc2c1`, in data set [1], the EC50 came to 282 µM. For the same molecule, in data set [2], the GI50 at 96 h stood at 223 µM. Further, the values for the Activity in data set [3] and in data set [4] were 14% and 7%, respectively. The “fold change (FC)” value came out at 42 in data set [5] and 98 in data set [6].

In the case of `Oc1ccc2cc(OCCO[C@@H]3OC[C@@H](O)[C@H](O)[C@H]3O)ccc2c1`, the EC50 in data set [1] was 178 µM. Besides, in data set [2], the GI50 at 96 h amounted to 280 µM. For the same molecule, the Activity in data set [3] is listed as 34%; in data set [4], 26%. The “fold change (FC)” value in data set [5] is 29; in data set [6] it was 90.

For the origin of these results see ChEMBL document CHEMBL2384901, “Synthesis and biology of oligoethylene glycol linked naphthoxylosides” (Bioorg Med Chem, 2013).
